In data set [1] the test system is Canis familiaris. Briefly: Diuretic activity of compound measured in dog urine after intravenous injection of 5 mg/kg. Type of data set: functional, Canis lupus familiaris.
Data set [2] is described as follows: Solubility ratio for sickle cell haemoglobin in presence and absence of compound. Format: ADME. The procedure, abridged: (§1)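 HbS purified from red cells by DEAE-Sephacel chromatography and held in 150 mM phosphate, pH 7.4. Compound was added as its sodium salt in 0.15 M phosphate, pH 7.4, and incubated with HbS overnight at 4°C. Samples were sealed in EPR tubes and spun at 150000 g for 2.5 h at 35°C.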

The nature of data set [3]: Solubility ratio of the sickle cell haemoglobin with compound to sickle cell haemoglobin with out compound at 10 mM. Format: ADME. The following applies: 10000 µM. The procedure, abridged: (§2)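 HbS purified from red cells by DEAE-Sephacel chromatography and held in 150 mM phosphate, pH 7.4. Compound was added as its sodium salt in 0.15 M phosphate, pH 7.4, and incubated with HbS overnight at 4°C. Sodium dithionite was then added (final 58.88 mM, final HbS about 24 g%). Samples were sealed in EPR tubes and spun at 150000 g for 2.5 h at 35°C.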

In data set [4] the test system is Canis familiaris. Description: Diuretic activity of compound measured in dog urine after intravenous administration of 5 mg/kg.
Data set [5] in a line: (§3) Solubility ratio of the sickle cell haemoglobin with compound to sickle cell haemoglobin with out compound at 9 mM. Format: ADME. The following applies: 9000 µM. Summed up: as §1
Data set [6] in a line: Solubility ratio of the sickle cell haemoglobin with compound to sickle cell haemoglobin with out compound at 3 mM. Type of data set: ADME. The following applies: 3000 µM. The procedure, abridged: as §1
Data set [7] can be described thus: Solubility ratio of the sickle cell haemoglobin with compound to sickle cell haemoglobin with out compound at 7 mM. Type of data set: ADME. Particulars: 7000 µM. Summed up: as §1
The nature of data set [8]: Solubility ratio of the sickel cell haemoglobin with compound to sickle cell haemoglobin with out compound at 3 mM. Type of data set: ADME. The following applies: 3000 µM. Summed up:
as §2

Data set [9] is described as follows: Solubility ratio of the sickle cell haemoglobin with compound to sickle cell haemoglobin without compound at 5 mM. The following applies: 5000 µM. Type of data set: ADME. The procedure, abridged: as §2
Data set [10] in a line: Solubility ratio of the sickell cell haemoglobin with compound to sickle cell haemoglobin with out compound at 9 mM. Format: ADME. The following applies: 9000 µM. Summed up:
as §2

The nature of data set [11]: Solubility ratio of the sickell cell haemoglobin with compound to sickle cell haemoglobin with out compound at 5 mM. Format: ADME. The following applies: 5000 µM. Summed up: as §2
Data set [12] is described as follows: Solubility ratio of the sickell cell haemoglobin with compound to sickle cell haemoglobin with out compound at 7 mM. Type of data set: ADME. The following applies: 7000 µM. Summed up:
as §2

Data set [13] is described as follows: Solubility ratio of the sickle cell haemoglobin with compound to sickell cell haemoglobin with out compound at 10 mM. Format: ADME. The following applies: 10000 µM. The procedure, abridged:
as §2

Data set [14] can be described thus: Solubility ratio of the sickle cell haemoglobin with compound to sickell cell haemoglobin with out compound at 5 mM. The following applies: 5000 µM. Format: ADME. Summed up: as §2
Data set [15] can be described thus: as §3. Format: ADME. The following applies: 9000 µM. Summed up: as §2
This is another data set of the same source.

Data on 32 molecules can be found in ChEMBL document CHEMBL1124367, “Design, synthesis, and testing of potential antisickling agents. 7. Ethacrynic acid analogues” (J Med Chem, 1989).

In the case of `CC(=O)C(=Cc1ccc(OCC(=O)O)c(Cl)c1Cl)C(C)=O`, the Diuretic activity with Canis familiaris [1] turned out to be 6.
As for `CC1(C2CCCC2)Cc2cc(OCC(=O)O)c(Cl)c(Cl)c2C1=O` (stereo unspecified), the results for the Solubility ratio in data set [2] and in [3] were 1.01 and 1.015, respectively. The molecule also yielded a Diuretic activity in the data set with Canis familiaris [4] of 2.
With `CC/C(=C/c1ccc(OCC(=O)O)c(OC)c1)[N+](=O)[O-]`, the Solubility ratio in data set [5] was determined as 1.207; in [6], 1.085; in data set [2], 1.128; in data set [7], 1.159.
The like results for `C=C(CC)C(=O)c1ccc(OCCCCC(=O)O)c(Cl)c1Cl` were, in that order, 1.308, 1.081, 1.129 and 1.2.
On the same counts, the results for `C=C(CC)C(=O)c1c(Cl)cc(Cl)cc1OCC(=O)O` are 1.129, 1.048, 1.08 and 1.103.
For `C/C(=C/c1ccc(OCC(=O)O)cc1)[N+](=O)[O-]`, the Solubility ratio was 1.099 in data set [5], 1.038 in data set [6], 1.076 in [2] and 1.075 in data set [7]. The Diuretic activity in the data set with Canis familiaris [1] is listed as 1.
`CC(C)C(Br)C(=O)c1ccc(OCC(=O)O)c(Cl)c1Cl` (stereo unspecified) registered a Diuretic activity in the data set on Canis familiaris [1] of 3. Further, the Solubility ratio in data set [2] is 0.966; in data set [3] it was 0.983.
Take `C=C(CC)C(=O)c1ccc(OCCCCCC(=O)O)c(Cl)c1Cl`: the Solubility ratio in [5] is reported as 1.164; in data set [2], 1.086; in data set [8], 1.063; in data set [7], 1.125.
As for `CCC(C)C(=O)c1ccc(OCC(=O)O)c(Cl)c1Cl` (stereo unspecified), the Diuretic activity in the data set with Canis familiaris [1] is recorded as 2. Besides, the values for the Solubility ratio in [9] and in data set [3] were 1.061 and 1.088, respectively.
Take `C=C(CC)C(=O)c1ccc(OCCC(=O)O)c(Cl)c1Cl`: the Solubility ratio amounted to 1.112 in data set [6], 1.302 in data set [10], 1.145 in data set [11] and 1.188 in data set [12].
Turning to `O=C(c1cccs1)c1cc2c(c(Cl)c1Cl)OC(C(=O)O)C2` (stereo unspecified), the Solubility ratio in data set [2] is listed as 1.076; in data set [3], 1.08. In the data set with Canis familiaris [4], this molecule yielded a Diuretic activity of 0.
Regarding `CC1(C2CCCC2)Cc2cc(OCCCC(=O)O)c(Cl)c(Cl)c2C1=O` (stereo unspecified), the Solubility ratio in data set [2] is on record as 0.961; in data set [3] it was 1.006.
As to `C=C(CC)C(=O)c1ccc(OC(C)(C)C(=O)O)c(Cl)c1Cl`, the Solubility ratio in data set [5] was 1.237; in data set [6], 1.05; in data set [2], 1.094; in [7], 1.183. Besides, in the data set with Canis familiaris [1], the Diuretic activity is 0.
`CCC(SC)C(=O)c1ccc(OCC(=O)O)c(Cl)c1Cl` (stereo unspecified): the figures for the Solubility ratio in data set [2] and in data set [3] were 1.016 and 1.073, respectively.
As to `C=C(CC)C(=O)c1ccc(OCC(=O)NCC(=O)O)c(Cl)c1Cl`, the Solubility ratio was determined as 1.327 in data set [5], 1.109 in [6], 1.145 in data set [2] and 1.222 in [7]. In addition, in the data set with Canis familiaris [1], the Diuretic activity amounted to 3.
For `C=C(CC)C(=O)c1ccc(OCCCC(=O)NCC(=O)O)c(Cl)c1Cl`, the Solubility ratio turned out to be 1.309 in data set [5], 1.107 in [6], 1.224 in [2] and 1.287 in data set [7].
For `C=C(CC)C(=O)c1ccc(OCCN(CC)CC)c(Cl)c1Cl`, the Solubility ratio in data set [5] stood at 1.113; in data set [6], 1.073; in [2], 1.077; in [7] it was 1.089.
The like results for `C=C(CC)C(=O)c1ccc(OCCCC(=O)O)c(Cl)c1Cl` were, in that order, 1.196, 1.084, 1.122 and 1.168.
Take `CCC(C(=O)c1ccc(OCC(=O)O)c(Cl)c1Cl)S(C)(=O)=O` (stereo unspecified): the Solubility ratio was found to be 1.052 in data set [13] and 1.029 in [14].
As to `CCC1=C(c2ccc(OCC(=O)O)c(Cl)c2Cl)OC(CC)(C(=O)c2ccc(OCC(=O)O)c(Cl)c2Cl)CC1` (stereo unspecified), the Solubility ratio in data set [13] came to 0.996; in data set [14], 0.993. In the data set on Canis familiaris [1], this molecule came in with a Diuretic activity of 0.
Consider `C=C(CCC)C(=O)c1ccc(OC2(C(=O)O)CCC2)c(Cl)c1Cl`, for which the Solubility ratio is listed as 1.143 in [5], 1.057 in data set [6], 1.085 in data set [2] and 1.099 in data set [7].
Take `C/C=C(\CC)C(=O)c1ccc(OCC(=O)O)c(Cl)c1Cl`: the Solubility ratio in [5] turned out to be 1.078; in data set [6], 1.017; in [2], 1.033; in [7], 1.062. In the data set with Canis familiaris [1], this molecule had a Diuretic activity of 5.
Regarding `C=C(CCC)C(=O)c1ccc(OCCCC(=O)O)c(Cl)c1Cl`, the Solubility ratio in data set [5] is given as 1.149; in data set [6], 1.082; in data set [2], 1.115; in data set [7], 1.155.
Consider `C=CC(=O)c1ccc(OCC(=O)O)c(Cl)c1Cl`, for which the Solubility ratio in data set [5] is given as 1.095; in data set [6] it was 1.033; in data set [2] it was 1.06; in data set [7], 1.067.
As to `CCC1=C(c2ccc(OCCCC(=O)O)c(Cl)c2Cl)OC(CC)(C(=O)c2ccc(OCCCC(=O)O)c(Cl)c2Cl)CC1` (stereo unspecified), the Solubility ratio in data set [5] turned out to be 1.039; in data set [2], 1.059.
Regarding `CCC(CN(C)C)C(=O)c1ccc(OCC(=O)O)c(Cl)c1Cl.Cl` (stereo unspecified), the Diuretic activity with Canis familiaris [1] is recorded as 4. Moreover, the results for the Solubility ratio in data set [2] and in data set [3] were 1.018 and 1.168, respectively.
With `CC/C(=C/c1ccc(C(=O)O)cc1Cl)[N+](=O)[O-]`, the Solubility ratio in [15] is reported as 1.15; in data set [6] it was 1.052; in data set [2] it was 1.1; in data set [7], 1.106.
As to `CC1(c2ccccc2)Cc2cc(OCC(=O)O)c(Cl)c(Cl)c2C1=O` (stereo unspecified) [INDACRINONE], the Solubility ratio in data set [2] is given as 0.989; in data set [3], 1. The molecule further came in with a Diuretic activity in the data set with Canis familiaris [4] of 3.
`CC/C(=C/c1ccc(OCC(=O)O)c(Cl)c1Cl)[N+](=O)[O-]`: the Solubility ratio in data set [5] was 1.131; in data set [6], 1.051; in data set [2] it was 1.086; in [7], 1.096.
Turning to `CCC1=Cc2cc(OCC(=O)O)c(Cl)c(Cl)c2C1=O`, the Solubility ratio in [5] turned out to be 1.12; in data set [6], 1.074; in data set [2], 1.09; in [7], 1.103. This molecule also yielded a Diuretic activity in the data set with Canis familiaris [1] of 5.
For the molecule `C=C(CC)C(=O)c1ccc(OCC(=O)O)c(Cl)c1Cl` [ETHACRYNIC ACID], the Solubility ratio in [5] came to 1.184; in data set [6] it was 1.07; in [2] it was 1.125; in data set [7], 1.151. Besides, the Diuretic activity with Canis familiaris [1] is on record as 6.
Take `C=C(CC)C(=O)c1ccc(OC2(C(=O)O)CCC2)c(Cl)c1Cl`: the Solubility ratio in [5] was 1.202; in data set [6], 1.08; in [2] it was 1.127; in data set [7], 1.147.
